# Bioassay records from PubChem.
# Runt-CBFb FRET – blocks binding of human RUNX1 Runt domain to CBFb; Q01196+Q13951; Cerulean-Runt/Venus-CBFb FRET ratio 530/480, 1 h; inhibition, % at 20 µM; hit rate 0.46% among 220,000; AID 1496;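 active means inhibition over about 50% at 20 µM in the single-dose screen, limit read from the data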;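 further: 0% = DMSO wells and 100% = excess unlabeled CBFb competitor control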
#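 Assay system: Cerulean-Runt domain / Medium: Tris 50 mM pH 7.5, KCl, K2SO4, 0.01% BSA / Timing: protein complex preformed 1 h, compound exposure 1 h, room temperature, dark / Measured by: FRET, excitation 422 nm, emission at 530 and 480 nm / Evaluation: loss of energy transfer signal / Control set: 5 µM unlabeled CBFb as full-inhibition high control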
# RanGTP-Imp inh – disruptors of Ran-importin-beta complex formation – biochemical, FRET, CFP-Ran, YFP-importin-beta, homogeneous, primary screen; cell-free CFP-Ran/YFP-importin-beta FRET ratio; inhibition, % (no concentration beside the values); hit rate 1.1% among 300,000; AID 2216;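 active means more than half of the replicate wells show a fall in the fluorescence ratio signal beyond about 16%, limit read from the data, passing the limit was not always enough; inconclusive means exactly half of the replicate wells pass the set limit; inactive means fewer than half of replicates pass the limit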;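 further: 0% = DMSO wells and 100% = Ran loaded with GDP instead of GTP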
# Runt-SMMHC FRET – Runt domain-CBFb-SMMHC interaction inhibition; Q01196+Q13951; Cerulean-Runt/Venus-CBFb-SMMHC FRET ratio 530/480, 1 h; hit rate 0.74% among 220,000; inhibition, % at 20 µM; AID 1434;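 active means mean inhibition across duplicate retests at 20 µM reaching about 50%, limit read from the data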;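 further: 0% = DMSO wells and 100% = wells with excess untagged CBFb-SMMHC; inhibitors lower the FRET ratio by blocking Runt binding to CBFb-SMMHC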
# FAS-TE inh – inhibitors of human fatty acid synthase thioesterase domain | recombinant FAS-TE, OMFH fluorogenic substrate, fluorescence endpoint | inhibition, % at 15 µM | hit rate 0.67% among 360,000 | AID 602261;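 active means compounds whose normalised, plate-corrected inhibition of enzyme fluorescence in the single-dose primary screen is 50% or more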;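 further: 0% = DMSO with enzyme and 100% = substrate without enzyme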
# m-calpain inh – blocks pig calpain II enzyme activity | purified calpain II, fluorogenic peptide substrate, 30 min | inhibition, % at 16 µM | hit rate 0.37% among 220,000;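 active means inhibition above about 50%, limit read from the data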
# FAS-TE inh conf – FAS thioesterase (human) inhibition, confirmation | shares compounds with FAS-TE inh | hit rate 45% among 2,300 | recombinant FAS-TE, OMFH fluorogenic substrate, fluorescence | inhibition, % at 15 µM;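 active means compounds inhibiting the enzyme by at least 50% at 15 µM in any one of the replicates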;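 further: 0% = enzyme with DMSO only and 100% = wells lacking enzyme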
# * hit, by the source's call; ? = inconclusive; nt = no result shown. Hits are enriched below; roughly 2.1% of the tested compounds scored in any of these assays.
SMILES,Runt-CBFb FRET,RanGTP-Imp inh,Runt-SMMHC FRET,FAS-TE inh,m-calpain inh,FAS-TE inh conf
COc1ccc(Cl)cc1CN1CCN(c2nc(C)cc(C)c2C#N)CC1,-3.7,4.7,-10.4,16.4,-64.0,nt
CCc1ccc([C@H]2[C@@H]3C(=O)C[C@@H]4C(=O)N(Cc5ccccc5)C(=O)[C@@H]4[C@@H]3CN2S(=O)(=O)c2ccc(C)cc2)cc1,nt,nt,nt,59.2*,nt,12.4
CC(CCc1ccccc1)NC(=O)CSc1ccccc1 (stereo unspecified),-1.7,-2.2,-0.6,-4.7,23.8,nt
Cc1cc(CNC(=O)COc2ccccc2)c2ccccc2n1,1.8,1.4,-1.4,-1.5,-14.3,nt
O=c1oc(-c2ccco2)nc2sc3c(c12)CCCC3,1.3,-2.4,-4.7,65.8*,-96.6,23.7
CCCn1c(C)cc(C(=O)COC(=O)c2cc(=O)[nH]c3ccccc23)c1C,nt,nt,nt,-1.9,nt,nt
O=C(NC1CCCCCC1)c1cc2c(=O)n3ccccc3nc2s1,nt,?,nt,1.9,nt,nt
N#CC1=C(N)C2=C(N3CCCCC3)CCCC2C1(C#N)C#N (stereo unspecified),-13.9,-19.4,-36.6,-2.1,7.5,nt
Cc1ccc2nc(-c3ccccc3O)c(Nc3ccc4c(c3)OCCO4)n2c1,-0.7,4.9,1.6,34.8,-254.6,nt
Cc1ccccc1-n1c(SCC(=O)N/N=C/C=C/c2ccccc2[N+](=O)[O-])nc2ccccc2c1=O,-5.0,5.6,-2.1,79.4*,-101.0,27.1
COc1ccc2c(c1)c(CC(=O)Nc1ccccc1OC)c(C)n2C(=O)c1ccc(Cl)cc1,0.0,1.6,-0.3,51.6*,-3.1,12.2
O=c1cc(N2CCCCCC2)[nH]c(=O)n1-c1ccccc1Cl,-1.2,nt,1.1,-6.9,-11.5,nt
CCCCN(CCCNC(=O)c1c(C)cc(=O)oc1C)c1ccccc1,-5.0,2.8,17.3,51.1*,5.4,6.7
CCOC(=O)[C@H]1[C@H]2COc3ccc(C)cc3[C@@H]2N2C(=O)c3cc(Br)ccc3NC(=O)[C@@]12C,nt,nt,nt,57.2*,nt,25.9
CCN(CC)c1nc(-c2ccc(Cl)cc2)cc(C(F)(F)F)c1C#N,9.9,5.2,46.5,21.6,-74.9,nt
COc1ccc(C(=O)CN(CCC(=O)O)S(=O)(=O)c2ccc([N+](=O)[O-])cc2)cc1,nt,nt,nt,71.4*,nt,80.0*
CCOC(=O)[C@H]1[C@H]2COc3ccc(Cl)cc3[C@@H]2N2C(=O)c3ccc(Cl)cc3NC(=O)[C@@]12C,nt,nt,nt,58.9*,nt,43.3
CC(=O)OCCNc1cc(Sc2nc3ccccc3[nH]2)c2nonc2c1[N+](=O)[O-],44.3,3.8,37.4,75.7*,-10.5,72.3*
O=C(COc1ccc([N+](=O)[O-])cc1)NCCC1=CCCCC1,-1.5,-0.1,1.4,62.8*,10.5,63.9*
COc1ccc(CC(=O)OCC(=O)Nc2ncc(Cl)c(C)c2Cl)cc1,nt,nt,nt,3.2,nt,nt
COc1ccc(-c2cc(C(=O)Nc3ccccc3O)c3ccccc3n2)cc1OC,3.1,4.8,1.3,-6.7,-141.5,nt
CN(CCO)c1cc(NCCCN2CCC(Cc3ccccc3)CC2)c2nonc2c1[N+](=O)[O-],-2.3,8.5,-6.7,67.8*,9.6,42.5*
CC[C@@H](C)[C@H](NC(=O)OC(C)(C)C)c1nnc(S(=O)(=O)Cc2cc(C)ccc2C)o1,-6.0,-5.6,-2.7,73.0*,9.4,78.7*
N#Cc1cc2sc3nnc(-c4ccncc4)n3c2cc1C#N,-0.6,2.4,3.1,74.7*,7.5,52.9*
CC[C@@]12C(=O)N(c3ccccc3)C(=O)N1[C@H](c1cccc(C)c1)[C@@H]1C(=O)N(Cc3ccccc3)C(=O)[C@@H]12,nt,2.5,nt,3.4,nt,nt
SMILES,Runt-CBFb FRET,RanGTP-Imp inh,Runt-SMMHC FRET,FAS-TE inh,m-calpain inh,FAS-TE inh conf
CCN(CC)c1ccc(S(=O)(=O)N2CCOCC2)cc1NC(=O)CN1C(=O)NC2(CCC(C)CC2)C1=O (stereo unspecified),nt,1.3,nt,-0.8,nt,nt
CNc1ccc(-c2cc(OC)ccc2OC)cn1,nt,nt,nt,-6.2,nt,nt
O=C(CSc1nc2ccccc2c(=O)n1-c1ccc(F)c(Cl)c1)Nc1ccc2c(c1)CCC2,nt,nt,nt,61.0*,nt,15.2
O=c1c2ccccc2nc(-c2ccccc2)n1Cc1ccco1,4.5,-2.1,7.3,0.1,-15.0,nt
Cc1nc(N2CCOCC2)nc(Oc2ccccc2)c1[N+](=O)[O-],-0.8,1.8,-2.1,51.6*,24.8,42.8
O=c1[nH]c(CN2CCN(S(=O)(=O)c3cccs3)CC2)nc2c(Br)cc(Br)cc12,-0.7,3.4,-4.9,55.1*,-22.6,38.2*
CC(=O)OCCCNc1cc(Sc2nc3ccccc3s2)c2nonc2c1[N+](=O)[O-],27.6,-1.6,18.0,82.2*,-0.5,66.7*
CC(=O)c1c(N2CCCCC2)nc(=S)n(Cc2ccccc2)c1C,-4.7,4.0,-5.9,-7.3,3.2,nt
Cc1ccc(SCc2ccc(C(=O)Nc3cccc([N+](=O)[O-])c3C)cc2)cc1,-1.8,6.0,-5.3,51.2*,-6.5,30.7
COc1ccc(NC(=O)/C(C#N)=C\c2cc(C)n(-c3ccc(Oc4ccc([N+](=O)[O-])cn4)cc3)c2C)cc1,3.5,8.4,-0.2,2.7,-18.9,nt
S=C(Nc1ccc2nc(-c3ccccn3)c(-c3ccccn3)nc2c1)N1CCOCC1,-8.8,-16.2,-68.0,-6.1,-48.8,nt
Cn1c(/C=C/N(Cc2ccccc2)c2ccccc2)c([N+](=O)[O-])c(=O)n(C)c1=O,-1.9,0.1,-1.0,56.7*,1.4,46.9*
CCOc1ccccc1NC(=O)CSC1=C(C#N)C(c2ccco2)C(C(=O)Nc2nc3ccccc3s2)=C(C)N1 (stereo unspecified),-1.6,1.1,-4.2,81.3*,-163.1,18.8
CCN(CC)S(=O)(=O)c1ccc(C(=O)NC(=S)N(CCC#N)Cc2cccnc2)cc1,3.6,3.9,1.8,-1.7,-9.5,nt
Cc1ccc(C(=O)Nc2cccc(S(=O)(=O)N3CCCCC3)c2)cc1[N+](=O)[O-],nt,nt,nt,52.9*,nt,13.8
COc1ccc(NC(=O)c2ccc(NC(=O)c3cccs3)cc2)cc1,nt,3.1,nt,-3.0,nt,nt
C=C(C)CSc1ncc(-c2cccc(C(F)(F)F)c2)cn1,-1.1,3.7,-0.6,58.0*,20.9,36.3*
CC(C)c1ccc2[nH]c(O)c(N=NC(=O)c3cccc(S(=O)(=O)N4CCCCC4)c3)c2c1,-4.1,1.2,0.4,58.2*,-47.1,32.0
CC1CC(C)CN(C(=O)C2CCN(S(=O)(=O)c3ccc4c(c3)CC(C)N4C(=O)C3CC3)CC2)C1 (stereo unspecified),nt,-0.9,nt,9.9,nt,nt
O=C(CC1C[C@H](C(=O)N2CCOCC2)[C@@]2(CCC3CCCC3)c3[nH]c4ccccc4c3CCN2C1=O)NCCc1ccccn1 (stereo partly specified),nt,nt,nt,80.5*,nt,90.7*
COc1ccc([C@@H]2[C@@H]3C(=O)N(C(C)(C)C)C(=O)[C@@H]3[C@]3(Cc4ccc(Cl)cc4)C(=O)N(c4ccc(Br)cc4)C(=O)N23)cc1,nt,-0.4,nt,87.6*,nt,55.0*
CCOC(=O)c1c(-c2ccccc2)csc1NC(=O)c1cc(S(=O)(=O)N2CCOCC2)ccc1C,-2.8,7.9,-5.4,52.3*,-74.7,16.8
COc1ccc(/C=C2\CCc3c2nc2ccccc2c3C(=O)O)cc1OC,9.8,-25.8,81.6,-12.8,-325.8,nt
CC(C(=O)NC1CCCCC1)N(Cc1ccccc1)C(=O)c1snc(C(N)=O)c1N (stereo unspecified),nt,-1.0,nt,0.8,nt,nt
